Results on one compound are retold here after paper PMC8603004 (EFSA Journal, 2021).

The structures appear in SMILES notation.

In data set [1] the test system is L5178Y TK +/− mouse lymphoma. The experiment in a line: L5178Y TK+/− mouse lymphoma assay. It is filed as cell-based. The conditions noted are these: up to 1,211 μg/mL, presence and absence of S9‐mix.
Data set [2] relates to Syrian hamster embryo cells. The experiment in a line: Cell transformation assay. It is filed as cell-based. The conditions noted are these: 500 to 2,500 μg/mL, 7 days. In outline:
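GLP in vitro transformation assay in Syrian hamster embryo cells, following the OECD draft proposal (2012). The test compound was given as a continuous 7-day treatment at six concentrations from 500 to 2,500 μg/mL, chosen from a dose-range finding test. The frequency of morphologically transformed colonies was scored against positive and vehicle controls.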

On to `O=[N+]([O-])OCCCO` [3‐NOP, propan‐1,3‐diol‐mononitrate], for which, in data set [1], the “Mutation frequencies (MF)” value is “No biologically significant increases in MF”. In addition, in data set [2], the Morphologically transformed colonies is “No significant increase in the frequency of morphologically transformed colonies”.
